Results from ChEMBL document CHEMBL1212823, “m-Azipropofol (AziPm) a photoactive analogue of the intravenous general anesthetic propofol” (J Med Chem, 2010).
Values after ≈ are worked out from the molar mass of the structure shown. Active and inactive are the calls of the source. The rule behind the calls is not given here.

Assays:
[1] = tested on: Xenopus laevis; assay: Anesthetic effect on Xenopus laevis tadpole assessed as loss of startle reflex after 30 mins; assay type: functional, organism-based; conditions: 0.5 h
Method in brief: (§1)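 Xenopus tadpoles in groups of 10, in 30 mL pond water containing a range of compound concentrations, incubated 30 min to equilibrate. Water was then replaced with fresh pond water and recovery followed over 24 h.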

[2] = species on record: Equus caballus; assay: Binding affinity to horse spleen apoferritin by isothermal titration calorimetry
Method in brief: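 Sequential titrations were linked and corrected with ligand-into-buffer, buffer-into-protein and buffer-into-buffer controls. Heats were fitted to a single binding-site class, Hill slope fixed at 1; mean with 95% CI.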

[3] = biological target: T1, GABA-A receptor; alpha-1/beta-2/gamma-2 (Rattus norvegicus) (UniProt P18508+P62813+P63138); assay: Activation of rat alpha-1-beta-2-gamma-2L expressed in HEK293 cells assessed as potentiation of GABA-induced current at 0.3 to 3 uM by electrophysiological assay relative to control; assay type: cell-based
[4] = species on record: Equus caballus; assay: Binding affinity to horse spleen apoferritin using 1-AMA by fluorescence competition assay
Method in brief: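 HSAF 7 μM with 7 μM 1-aminoanthracene in pH 7.4 PBS, titrated with compound 0–110 μM. Excitation 380 nm, emission 400–800 nm, baseline-corrected. Variable-slope Hill fit gave IC50 and Hill slope; KD obtained by Cheng–Prusoff correction for the 1-AMA competitor.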

[5] = biological target: T1, GABA-A receptor; alpha-1/beta-2/gamma-2 (Rattus norvegicus); assay: Activation of rat alpha-1-beta-2-gamma-2L expressed in HEK293 cells at 30 uM by electrophysiological assay; assay type: cell-based
[6] = Binding affinity to horse spleen apoferritin using 1-AMA by fluorescence competition method
[7] = tested on: Xenopus laevis; assay: Anesthetic effect on Xenopus laevis tadpole assessed as loss of spontaneous motion measured for 30 seconds after 30 mins; assay type: functional, organism-based; conditions: 0.5 h; method in brief: as §1
[8] = Solubility of the compound in water; assay type: physicochemical
Method in brief: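 Extinction coefficient of the 368 nm diazirine band determined in methanol at known concentration; maximal concentration in distilled water then calculated from UV absorbance using that coefficient.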

[9] = Chemical stability of the compound assessed as half life in presence of UV irradiation; assay type: physicochemical
Method in brief: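 A 160 μM solution in distilled water in a 1 cm quartz cuvette was irradiated at 350 nm for 30 min. UV spectra were taken every 3 min to follow loss of the diazirine peak (368 nm); t1/2 reported with 95% CI.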

SMILES | EC50 [1] | Activity [2] | fold change (FC) [3] | Activity [4] | Activity [5] | Kd [6] | EC50 [7] | solubility [8] | half-life [9]
CC(C)c1cccc(C(C)C)c1O [PROPOFOL] | 2800 nM | 4.8 µM | 9.3 | 12 µM | Active | 10000 nM | 1100 nM |  | 
CC(C)c1ccc(C2(C(F)(F)F)N=N2)cc1O | 3100 nM | 21 µM | 1.7 | 23 µM | inactive | 19000 nM | 1100 nM | 185 µM (≈ 45.2 µg/mL) | 34 min
